# Reference: ChEMBL document CHEMBL1143136 (J Med Chem, 2008)
# Where a SMILES comes first, the peptide text is derived from it. The star is where a group is joined. Trt = c1ccc(C(c2ccccc2)(c2ccccc2)*)cc1
# How the values were obtained:
# HeLa [1] = assay: Induction of mitotic arrest in human HeLa cells at 1 uM assessed as MPM2 antibody positive cells after 24 hrs; assay type: functional
# How it was run: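 HeLa cells (DMEM, 10% FBS, 37 °C, 5% CO2) were drug-treated for 24 h, then fixed in 90% methanol at −20 °C. They were labelled with MPM-2 mitotic phospho-epitope antibody plus FITC anti-mouse IgG, and with propidium iodide. Two-dimensional flow cytometry gave the percentage of 4N-arrested cells that were MPM2-positive.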
# HeLa [2] = assay: Cell cycle arrest in human HeLa cells assessed as accumulation at G2/M phase at 1 uM after 24 hrs; assay type: functional
# How it was run: (§1)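 HeLa cells grown in DMEM with 10% FBS at 37 °C, 5% CO2, in 60 mm dishes, exposed to drug for 24 h. Drugs were diluted in medium from 50 mM DMSO stocks. Cells were fixed in 90% methanol at −20 °C and stained with propidium iodide. Flow cytometry gave the percentage of cells with 4N DNA content (G2/M).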
# HeLa [3] = assay: Induction of mitotic arrest in human HeLa cells assessed as monoastral spindle formation after 24 hrs; assay type: functional, cell-based
# HeLa [4] = assay: Induction of mitotic arrest in human HeLa cells after 24 hrs; assay type: functional, cell-based
# How it was run: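 A concentration series was given to HeLa cells for 24 h (DMEM, 10% FBS, 37 °C, 5% CO2). Cells were fixed in methanol at −20 °C, then stained with MPM-2 antibody/FITC secondary and propidium iodide. Two-dimensional flow cytometry followed.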
# HeLa [5] = assay: Cell cycle arrest in human HeLa cells assessed as accumulation at G2/M phase at 5 uM after 24 hrs; assay type: functional; how it was run: as §1
# cells = conditions: Homo sapiens, NCI60
Compound,Activity (HeLa [2]) [%],EC50 (HeLa [3]) [µM],also measured
N[C@@H](CSC(c1ccccc1)(c1ccccc1)c1ccc2ccccc2c1)C(=O)O,68.1,0.33,Activity (HeLa [1]): 79.9%; EC50 (HeLa [4]): 0.6 µM
N[C@@H](CSC(c1ccccc1)(c1ccccc1)c1ccccc1)C(=O)OC(c1ccccc1)c1ccccc1,–,> 5,–
N[C@@H](CSC(c1ccccc1)(c1ccccc1)c1ccc(O)cc1)C(=O)O,–,> 5,–
COC(=O)[C@@H](N)CSC(c1ccccc1)(c1ccccc1)c1ccccc1,20.2,1.08,Activity (HeLa [5]): 72.4%
Cc1ccc(C(SC[C@H](N)C(=O)O)(c2ccccc2)c2ccccc2)cc1,71,0.21,Activity (HeLa [1]): 84.1%; EC50 (HeLa [4]): 0.33 µM
N[C@@H](CSC(c1ccccc1)(c1ccc(-c2ccccc2)cc1)c1ccc(-c2ccccc2)cc1)C(=O)O,–,> 5,–
N[C@@H](COC(c1ccccc1)(c1ccccc1)c1ccccc1)C(=O)O,–,> 5,–
N[C@@H](CSC(c1ccccc1)(c1ccccc1)C1CCCCC1)C(=O)O,19.9,1.85,Activity (HeLa [5]): 55.2%
Cc1ccc(C(SC[C@H](N)C(=O)O)(c2ccccc2)c2ccc(C)cc2)cc1,50.8,0.53,EC50 (HeLa [4]): 1 µM; Activity (HeLa [5]): 70.9%
N[C@@H](CSC(c1ccccc1)(c1ccccc1)c1ccc(F)cc1)C(=O)O,24,1.55,Activity (HeLa [5]): 68.8%
N[C@@H](CSC(c1ccccc1)(c1ccccc1)c1ccccc1)C(=O)NCC(=O)O,–,> 5,–
COC(=O)[C@@H](NC(=O)[C@@H](N)CSC(c1ccccc1)(c1ccccc1)c1ccccc1)C(C)C (H-Cys(Trt)-Val-OMe),–,3.5,Activity (HeLa [5]): 21.8%
Cc1ccc(C(SC[C@H](N)C(=O)O)(c2ccc(C)cc2)c2ccc(C)cc2)cc1,–,3.1,Activity (HeLa [5]): 34.1%
CC(=O)N[C@@H](CSC1(c2ccccc2)c2ccccc2-c2ccccc21)C(=O)O,–,> 5,–
NCCCCSC(c1ccccc1)(c1ccccc1)c1ccccc1,–,> 5,–
COc1ccc(C(SC[C@H](N)C(=O)O)(c2ccccc2)c2ccccc2)cc1,69,0.2,Activity (HeLa [1]): 81.6%; EC50 (HeLa [4]): 0.3 µM
CCCCC(SC[C@H](N)C(=O)O)(c1ccccc1)c1ccccc1,19.1,1.4,Activity (HeLa [5]): 71.1%
O=C(O)C(CSC(c1ccccc1)(c1ccccc1)c1ccccc1)/N=C/c1cccs1 (centres undefined),–,> 5,–
N[C@@H](CSC(c1ccccc1)(c1ccccc1)c1ccc(Cl)cc1)C(=O)O,48.5,0.51,EC50 (HeLa [4]): 0.66 µM; Activity (HeLa [5]): 74.7%
N[C@@H](CSC(c1ccccc1)(c1ccc(CO)cc1)c1ccc(CO)cc1)C(=O)O,–,> 5,–
N[C@@H](CSC(c1ccccc1)(c1ccccc1)c1ccccc1)C(=O)N[C@@H](CSC(c1ccccc1)(c1ccccc1)c1ccccc1)C(=O)O (H-Cys(Trt)-Cys(Trt)-OH),–,> 5,–

Compound,Activity (HeLa [2]) [%],EC50 (HeLa [3]) [µM],also measured
N[C@@H](CSC(c1ccccc1)(c1ccccc1)c1ccc(CO)cc1)C(=O)O,–,> 5,–
CC(NC(=O)[C@@H](N)CSC(c1ccccc1)(c1ccccc1)c1ccccc1)C(=O)O (some centres undefined),–,> 5,–
NCCCSC(c1ccccc1)(c1ccccc1)c1ccccc1,–,> 5,–
COc1ccc(C(SC[C@H](N)C(=O)O)(c2ccccc2)c2ccc(OC)cc2)cc1,–,> 5,–
NCCSC(c1ccccc1)(c1ccccc1)c1ccccc1,21.1,1.08,Activity (HeLa [5]): 65.8%
N[C@@H](CSC1(c2cccc3ccccc23)c2ccccc2-c2ccccc21)C(=O)O,–,> 5,–
CC(C)C(SC[C@H](N)C(=O)O)(c1ccccc1)c1ccccc1,22.6,1.08,Activity (HeLa [5]): 59.1%
N[C@@H](CSC(c1ccccc1)(c1ccccc1)c1ccccc1)C(=O)O [S-TRITYL-L-CYSTEINE],23.1,0.7,GI50 (cells): 1.31 µM; EC50 (HeLa [4]): 1.7 µM; Activity (HeLa [5]): 75.8%
N[C@@H](CSC(c1ccccc1)(c1ccccc1)c1ccc(Br)cc1)C(=O)O,68.7,0.31,Activity (HeLa [1]): 77.4%; EC50 (HeLa [4]): 0.45 µM
N[C@@H](CSC1(c2ccccc2)c2ccccc2-c2ccccc21)C(=O)O,–,> 5,–
N[C@@H](CSC(c1ccccc1)(c1ccccc1)c1cccc2ccccc12)C(=O)O,–,> 5,–
N[C@@H](CSC1(c2ccc(Cl)cc2)c2ccccc2-c2ccccc21)C(=O)O,–,> 5,–
COC(=O)[C@H](CC(C)C)NC(=O)[C@@H](N)CSC(c1ccccc1)(c1ccccc1)c1ccccc1 (H-Cys(Trt)-Leu-OMe),–,5,–
N[C@@H](CSC1(c2ccc(F)cc2)c2ccccc2-c2ccccc21)C(=O)O,–,> 5,–
N[C@@H](CSC(c1ccccc1)(c1ccccc1)c1ccc2c(c1)OCO2)C(=O)O,24.3,1.37,Activity (HeLa [5]): 68%
Cc1ccc(C2(SC[C@H](N)C(=O)O)c3ccccc3-c3ccccc32)cc1,–,> 5,–
CC(C)(SC(c1ccccc1)(c1ccccc1)c1ccccc1)C(N)C(=O)O (centres undefined),–,> 5,–
N[C@@H](CSC(c1ccccc1)c1ccccc1)C(=O)O,–,> 5,–
CCC(SC[C@H](N)C(=O)O)(c1ccccc1)c1ccccc1,–,> 5,–
CC(SC[C@H](N)C(=O)O)(c1ccccc1)c1ccccc1,–,> 5,–
